The source made the active and inactive calls.
Experiments:
Klebsiella pneumoniae [1] = experiment: Potentiation of carbapenem antibacterial activity against Klebsiella pneumoniae BAA 2146 expressing NDM-1 assessed as reduction in carbapenem MIC at 50 uM after 16 hrs by broth microdilution technique; assay type: functional
In short: (§1)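 Modified broth microdilution in cation-adjusted Mueller Hinton broth. The adjuvant's own MIC is measured first in CAMHB. Antibiotic MICs (imipenem/meropenem, or cefotaxime for the ESBL strain) are then determined in CAMHB supplemented with the 2-aminoimidazole at a fixed concentration of ≤30% of its own MIC. Reduction is reported as fold change versus the antibiotic MIC without adjuvant.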

Klebsiella pneumoniae [2] = experiment: Antibacterial activity against Klebsiella pneumoniae BAA 2146 expressing NDM-1 after 16 hrs by broth microdilution technique; assay type: functional; conditions: BAA 2146, 16 h
In short: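 MIC of the 2-AI compound alone, determined by modified broth microdilution in cation-adjusted Mueller Hinton broth (CAMHB).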

Klebsiella pneumoniae [3] = experiment: Antibacterial activity against Klebsiella pneumoniae BAA 2146 expressing NDM-1 assessed as intact to permeabilized cell membrane ratio at 50 uM after 1 hr by SYTO9/PI-based fluorimetry relative to control; assay type: functional
In short: (§2)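 Membrane damage was measured by Baclight assay after 1 h exposure of the NDM-1 strain to compound. The intact/permeabilized membrane ratio is expressed as % of DMSO-only treated control bacteria.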

Klebsiella pneumoniae [4] = experiment: Antibacterial activity against Klebsiella pneumoniae BAA 2146 expressing NDM-1 assessed as intact to permeabilized cell membrane ratio at 30 uM after 1 hr by SYTO9/PI-based fluorimetry relative to control; assay type: functional; in short: as §2
Klebsiella pneumoniae [5] = experiment: Potentiation of meropenem antibacterial activity against Klebsiella pneumoniae BAA 2146 expressing NDM-1 assessed as reduction in meropenem MIC at 30 uM after 16 hrs by broth microdilution technique; assay type: functional
In short: (§3)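 Modified broth microdilution: imipenem or meropenem MIC measured in CAMHB supplemented with a fixed concentration of the 2-AI compound. Fold reduction is taken against the carbapenem MIC without compound.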

Klebsiella pneumoniae [6] = experiment: Potentiation of imipenem antibacterial activity against Klebsiella pneumoniae BAA 2146 expressing NDM-1 assessed as reduction in imipenem MIC at 30 uM after 16 hrs by broth microdilution technique; assay type: functional; in short: as §3
Klebsiella pneumoniae [7] = experiment: Potentiation of imipenem antibacterial activity against Klebsiella pneumoniae BAA 2146 expressing NDM-1 assessed as reduction in imipenem MIC at 50 uM after 16 hrs by broth microdilution technique; assay type: functional; in short: as §3
Klebsiella pneumoniae [8] = experiment: Potentiation of meropenem antibacterial activity against Klebsiella pneumoniae BAA 2146 expressing NDM-1 assessed as reduction in meropenem MIC at 50 uM after 16 hrs by broth microdilution technique; assay type: functional, organism-based; in short: as §3
Klebsiella pneumoniae [9] = experiment: Potentiation of imipenem antibacterial activity against Klebsiella pneumoniae BAA 2146 expressing NDM-1 assessed as reduction in imipenem MIC at 40 uM after 16 hrs by broth microdilution technique; assay type: functional
Klebsiella pneumoniae [10] = experiment: Potentiation of imipenem antibacterial activity against Klebsiella pneumoniae BAA 1705 expressing KPC-2 assessed as reduction in imipenem MIC at 30 uM after 16 hrs by broth microdilution technique; assay type: functional; in short: as §1
[11] = Hemolytic activity against defibrinated sheep blood at 30 uM after 1 hr by UV-spectrophotometry relative to control; assay type: ADME, tissue-based, Ovis aries; conditions: read-out: Activity
In short: (§4)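 Hemolysis was tested on mechanically defibrinated sheep blood. Lysis is expressed relative to a positive control. HD₅₀ is the concentration lysing 50% of cells versus that control.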

Klebsiella pneumoniae [12] = experiment: Potentiation of imipenem antibacterial activity against Klebsiella pneumoniae BAA 2146 expressing NDM-1 assessed as increase in log reduction in CFU of imipenem at 30 uM at 4 to 16 hrs relative to control; assay type: functional, organism-based
In short: (§5)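 Time-kill: cultures grown in CAMHB with imipenem (2–32 μg/mL) with or without 30 μM compound. Bacteria were plated at time points up to 16 h and viable CFU enumerated. Log reduction in CFU/mL is relative to untreated control; ≥2 log₁₀ drop versus antibiotic alone counted as synergy.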

Klebsiella pneumoniae [13] = experiment: Potentiation of imipenem antibacterial activity against Klebsiella pneumoniae BAA 2146 expressing NDM-1 assessed as decreased regrowth at 30 uM at 4 to 16 hrs relative to control; assay type: functional, organism-based
In short: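 Time-kill: K. pneumoniae BAA-2146 (NDM-1) grown in CAMHB with imipenem (2, 8 or 32 μg/mL in figure; 16 and 4 μg/mL also reported) with or without additive at 30 μM. Viable CFU counted by plating at time points up to 16 h; log reduction in CFU/mL versus untreated control. Synergy defined as ≥2 log10 CFU decrease versus antibiotic alone.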

Klebsiella pneumoniae [14] = experiment: Antibacterial activity against Klebsiella pneumoniae BAA 2146 expressing NDM-1 assessed as reduction in CFU at 30 uM after 16 hrs relative to control; assay type: functional, organism-based; in short: as §5
Klebsiella pneumoniae [15] = experiment: Potentiation of cefotaxime antibacterial activity against Klebsiella pneumoniae ATCC 700603 expressing extended spectrum beta-lactamase assessed as reduction in cefotaxime MIC at 30 uM after 16 hrs by broth microdilution technique; assay type: functional; in short: as §1
[16] = Hemolytic activity against defibrinated sheep blood after 1 hr by UV-spectrophotometry; assay type: ADME, tissue-based, Ovis aries; conditions: read-out: HD50; in short: as §4

Row | MIC (Klebsiella pneumoniae [2]) [µM] | Compound | Activity (Klebsiella pneumoniae [7]) | Activity (Klebsiella pneumoniae [8]) | other results
1 | 200 | CCCCCCCc1ccc(-c2c[nH]c(N)n2)cc1.Cl | – | – | fold change (FC) (Klebsiella pneumoniae [1]): 2; Activity (Klebsiella pneumoniae [3]): 21.2%
2 | > 200 | CCCCCCc1ccc(-c2nc(N)[nH]c2CCCCCC)cc1.Cl | – | – | Activity (Klebsiella pneumoniae [4]): 8.13%; fold change (FC) (Klebsiella pneumoniae [5]): 2; Activity (Klebsiella pneumoniae [6]; 50 uM, in the assay text read “at 50 uM” for “at 30 uM”): inactive
3 | 200 | CC(C)(C)c1ccc(-c2c[nH]c(N)n2)cc1.Cl | – | – | –
4 | 100 | CCCCCCc1ccc(-c2nc(N)[nH]c2CCC)cc1.Cl | – | – | –
5 | > 200 | Cl.Nc1nc(-c2ccc(-c3ccccc3)cc2)c[nH]1 | – | – | –
6 | > 200 | CCCCCCc1ccc(-c2nc(N)[nH]c2-c2ccccc2)cc1.Cl | inactive | inactive | –
7 | 200 | CCCCCCc1ccc(-c2nc(N)[nH]c2CC(C)C)cc1.Cl | inactive | inactive | –
8 | > 200 | CCCCCCc1ccc(-c2nc(N)[nH]c2Cc2ccccc2)cc1.Cl | inactive | inactive | –
9 | 100 | CCCCCCc1ccc(-c2nc(N)[nH]c2C)cc1.Cl | – | – | fold change (FC) (Klebsiella pneumoniae [5]): 8; fold change (FC) (Klebsiella pneumoniae [6]): 8
10 | 200 | CCCCc1ccc(-c2c[nH]c(N)n2)cc1.Cl | – | – | –
11 | 100 | CCCCCCc1ccc(-c2c[nH]c(N)n2)cc1.Cl | – | – | fold change (FC) (Klebsiella pneumoniae [9]): 64; fold change (FC) (Klebsiella pneumoniae [7]): 256; fold change (FC) (Klebsiella pneumoniae [10]): 16; Activity (Klebsiella pneumoniae [4]): 8.5%; hemolysis at 1 h, 30 µM [11]: 2.5%; Activity (Klebsiella pneumoniae [12]): Active; Activity (Klebsiella pneumoniae [13]): Active; Activity (Klebsiella pneumoniae [14]): inactive; fold change (FC) (Klebsiella pneumoniae [5]): 16; fold change (FC) (Klebsiella pneumoniae [15]): 8; HC50 at 1 h [16]: > 500 µM; fold change (FC) (Klebsiella pneumoniae [6]): 16
12 | 100 | CCCCCc1ccc(-c2c[nH]c(N)n2)cc1.Cl | – | – | –
13 | > 200 | CCCCCCc1ccc(-c2nc(N)[nH]c2-c2ccc3ccccc3c2)cc1.Cl | inactive | inactive | –

Reference: ChEMBL document CHEMBL2086336, “Small molecule suppression of carbapenem resistance in NDM-1 producing Klebsiella pneumoniae” (ACS Med Chem Lett, 2012)
